Among the data in ChEMBL document CHEMBL1130749, “Inhibitors of the chymotrypsin-like activity of proteasome based on di- and tri-peptidyl alpha-keto aldehydes (glyoxals)” (Bioorg Med Chem Lett, 1998) are Ki values, retold here.

The structures appear in SMILES notation. Peptide text beside a SMILES is read from it. * marks the point of attachment. Cbz = O=C(OCc1ccccc1)*

One assay has as its system Proteasome. The assay is described as follows: Inhibitory constant for the inactivation of the chymotrypsin like activity of proteasome from human red blood corpuscles was determined; NI means no inhibition. In kind it is subcellular. The essentials:
(§1)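 Proteasome isolated from human erythrocytes by a previously described procedure. Its chymotrypsin-like activity was followed by hydrolysis of the fluorogenic substrate Suc-Leu-Leu-Val-Tyr-NHMec. Inhibition was treated as slow-binding, with a fast EI complex forming first and then isomerising to a tight EI*. Ki* was obtained from the final steady-state rates using a rearranged competitive-inhibition equation.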
Consider `CC(=O)N[C@@H](C(=O)N[C@@H](CC(C)C)C(=O)N[C@@H](CCCCN)C(=O)C=O)C(C)C`, for which the Ki entry is “Not Active”.
With `O=CC(=O)[C@H](Cc1ccccc1)NC(=O)[C@@H]1CCCN1C(=O)OCc1ccccc1`, the Ki result is on record as “Not Active”.
Still for that read-out and setting: then `CC(=O)N[C@@H](CCCN=C(N)N)C(=O)N[C@@H](CCCN=C(N)N)C(=O)C=O`, with “Not Active”.

For the next assay, the target named is Proteasome. The assay is described as follows: Inhibitory constant for the inactivation of the chymotrypsin like activity of proteasome from human red blood corpuscles was determined. In kind it is subcellular. The essentials:
as §1
Turning to `CC(C)C[C@H](NC(=O)[C@H](C)NC(=O)OCc1ccccc1)C(=O)C=O`, the Ki was found to be 3.86 µM.
In turn, `CC(C)[C@H](NC(=O)OCc1ccccc1)C(=O)N[C@@H](Cc1ccccc1)C(=O)C=O` showed a Ki of 2.05 µM.
The same measure, in the same setting: next, `CC(C)C[C@H](NC(=O)[C@H](CC(C)C)NC(=O)[C@@H](CC(C)C)NC(=O)c1ccccc1)C(=O)C=O`: 0.0037 µM; `CC(C)C[C@H](NC(=O)OCc1ccccc1)C(=O)N[C@@H](Cc1ccccc1)C(=O)C=O`: 1.4 µM.
`CC(C)C[C@H](NC(=O)[C@@H](CC(C)C)NC(=O)OCc1ccccc1)C(=O)N[C@@H](Cc1ccc(O)cc1)C(=O)C=O`: the Ki was found to be 0.0031 µM.
The same measure, in the same setting: next, `C[C@H](NC(=O)OCc1ccccc1)C(=O)N[C@@H](Cc1ccccc1)C(=O)C=O`: 9.2 µM; `CC(C)C[C@@H](C=O)NC(=O)[C@H](CC(C)C)NC(=O)[C@H](CC(C)C)NC(=O)OCc1ccccc1` [MG-132] (Cbz-Leu-Leu-Leu-aldehyde): 0.004 µM.
